Compounds with a hit are over-represented: about 1.5% of the library has one in this group of screens.
MT1-MMP act inh – inhibitors of human MT1-MMP activation; P50281; HT1080 RFP-PRO-GFP cells, GFP/RFP ratio fluorescence, overnight; percent of plate control window, DMSO zero; GFP/RFP ratio change, % at 20 µM; 360,000 compounds, 0.061% hits; AID 651647;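 active means GFP/RFP ratio change of at least 30% with cell ATP level not reduced by more than half and red fluorescence within 50% of control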
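system = RFP-PRO-GFP reporter HT1080 cells | dosing = 20 µM single dose, 1% DMSO | timing = overnight cell settling, then overnight compound exposure, 37 °C, 5% CO2 | read-out basis = GFP/RFP fluorescence ratio | controls = DMSO and RFP-L50D-GFP cell wells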
CendR NRP1 mod – NRP-1/CendR interaction modulation. 360,000 compounds, 0.85% hits. FAM-RPARPAR peptide binding to NRP-1, fluorescence polarization. inhibition, % at 25 µM. O14786;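 active means inhibition or corrected inhibition above about 18%, plus a signal ratio from 0.5 to 1.5, limit read from the data, passing the limit was not always enough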
Fh CTSL1 inh – cathepsin L1 inhibition, PFM18AAP counter-screen; recombinant F. hepatica cathepsin L1, Z-Leu-Arg-MCA fluorescence; inhibition, % at 5.96 µM; 300,000 compounds, 0.49% hits;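 active means inhibition above the mean of all tested compounds plus 3 SD, set per screening campaign, cut at about 17% in these data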;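 further: 0% = plate median of test compound wells and 100% = 1 µM Z-Phe-Ala-diazomethylketone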
DAGLB inh – diacylglycerol lipase beta (human) inhibition; Q8NCG7; HEK293T DAGLB membrane lysate, EnzChek fluorogenic substrate; inhibition, % at 5.17 µM; 340,000 compounds, 0.059% hits; AID 504411; in the data active means inhibition above about 34%;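 further: 0% = enzyme with vehicle and 100% = wells lacking enzyme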
UCH37 inh – blocks the human deubiquitinase UCH37; Q9Y5K5; purified proteasome/UCH37, Ub-AMC cleavage fluorescence; inhibition, % (test concentration not listed); 330,000 compounds, 0.33% hits; AID 588478;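 active means mean inhibition over replicate wells above about 20%, limit read from the data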;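 further: 0% = compound-free wells with enzyme and 100% = wells lacking proteasome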
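system = Proteasome-associated human UCH37 deubiquitinase | amount = 0.15 nM proteasome as dispensed | medium = pH 7.4 Tris-HCl (50 mM) with ovalbumin, ATP-MgCl2, DTT | incubation = 30 min preincubation with enzyme, 25 min cleavage at room temperature | detection = AMC fluorescence 355/460 nm | read-out basis = percent inhibition | controls = no-proteasome and no-compound wells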
MT1-MMP act val – blocks activation of human MT1-MMP in validation testing; HT1080 RFP-PRO-GFP cells, GFP and RFP fluorescence ratio, overnight; 200 compounds, 10% hits; inhibition, % at 20 µM; shares compounds with MT1-MMP act inh;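 active means inhibition of at least 50% in the primary cell screen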
* marks the source's active call; other numbers are inactive results; . = no result shown.

SMILES | MT1-MMP act inh | CendR NRP1 mod | Fh CTSL1 inh | DAGLB inh | UCH37 inh | MT1-MMP act val
O=C(NN=Cc1cccnc1)c1ccc(Cl)s1 | . | . | . | . | 4 | .
CCN(CC)c1ccc(/C=C2\C(=O)N(c3nnc(C)c(=O)[nH]3)N=C2C)cc1 | 33* | -53 | 0 | 18 | 3 | 17
CN1CCN(c2ccccc2/C=N/NC(=O)c2cccnc2)CC1 | 2 | 2 | -2 | 2 | . | .
CCNC(=S)NN=Cc1sccc1C | . | . | . | . | 8 | .
CC(=NNC(=O)c1ccc(CN2CCOCC2)cc1)c1cccc([N+](=O)[O-])c1 | . | . | . | . | -4 | .
COc1ccc(OCC(=O)NNc2c3ccccc3nc3ccccc23)cc1 | 35* | 0 | 13 | 4 | 2 | 32
Cc1cccc(CSc2nc3[nH]ncc3c(=O)[nH]2)c1 | 35* | 3 | -3 | -1 | 8 | 11
CCOC(=O)C1=C(C)N=c2sc(=Cc3ccccc3)c(=O)n2C1c1ccc(OC)c(OC)c1 (stereo not drawn) | . | . | . | . | 3 | .
COc1ccc(/C=C(/NC(=O)c2ccc(C)cc2)C(=O)NCC2CCCO2)cc1 (stereo not drawn) | -4 | 9 | 2 | 0 | 3 | .
Nc1nc(-c2ccc(Cl)cc2)c(N=Nc2ccc(S(=O)(=O)N3CCOCC3)cc2)s1 | 57* | 1 | -8 | 8 | -11 | 55*
O=C(CN1CCCC1)N1CCCc2c1c(=O)oc1ccc(OCc3ccccc3)cc21 | 51* | 3 | 1 | -1 | -131 | 8
Oc1ccc(N=Nc2c(O)ccc3ccccc23)cc1 | 73* | -19 | 3 | 49* | 11 | 41
CC1=NN(c2ccccc2)C(=O)/C1=C/C=C/c1ccc(N(C)C)cc1 | 55* | 2 | . | 17 | 8 | 46
Cc1cc2cc(CNC(=O)Cc3ccc([N+](=O)[O-])cc3)ccc2n1C | 42* | 30* | 1 | 6 | 2 | 3
O=C(NN=Cc1ccc(OC(=O)c2ccccc2)cc1)c1cccc(O)c1 | . | . | . | . | -2 | .
CC(=O)Nc1cccc(C(C)=NNC(N)=S)c1 | . | . | . | . | 5 | .
NC1=CC(=O)c2cccc3cccc1c23 | . | . | 1 | . | . | .
CC(=O)Nc1ccc(S(=O)(=O)NCc2ccc3[nH]c(C)cc3c2)cc1 | 31* | 8 | -3 | 5 | 2 | 17
CCCn1c(=O)c(C(=O)OCC)c(O)c2cc(Br)ccc21 | -2 | -17 | -1 | -1 | 4 | .
COC(=O)C1=C(C(=O)OC)SC(=C2C(=S)C(C)(C)N(C(=O)C(C)C)c3ccccc32)S1 | 31* | 1 | 1 | 13 | 6 | 25
O=C(NCc1ccco1)/C(=C\C=C\c1ccccc1)NC(=O)c1ccccc1Br | 1 | -5 | 7 | 2 | 3 | .
C[N+]1=C(/C=C/Nc2ccccc2Cl)C(C)(C)c2ccccc21 | 52* | -13 | 0 | -1 | 10 | 15
O=[N+]([O-])c1ccc(O)c(C=NNc2nn[nH]n2)c1 | . | . | . | . | 7 | .
COc1cc(OC)cc(C(=O)NCC(=O)OCC(=O)c2cc(OC)ccc2OC)c1 | 2 | 6 | -18 | 2 | 2 | .
CS(=O)(=O)N(CC(=O)Nc1ccccc1-c1ccccc1)c1ccccc1 | -3 | 19 | -2 | -4 | 1 | .
SMILES | MT1-MMP act inh | CendR NRP1 mod | Fh CTSL1 inh | DAGLB inh | UCH37 inh | MT1-MMP act val
COc1cc(/C=N/c2oc(C)c(C)c2C#N)cc(Br)c1O | 33* | -126 | -4 | 1 | . | 8
CCN1/C(=C\C=C2\C(=O)N(c3ccccc3)C(=S)N2C)Sc2ccccc21 | 39* | -67 | . | 0 | . | 29
CCOc1cccc(C=NNC(=O)c2cc(C3CC3)[nH]n2)c1O | . | . | . | . | 1 | .
CC(=NNC(=O)c1ccco1)c1ccc(Br)s1 | . | . | . | . | 5 | .
COc1ccc(CN(CC2CCC(C(=O)O)CC2)C(=S)Nc2ccccc2OC)cc1 (stereo not drawn) | 2 | -4 | 2 | 1 | 6 | .
CCCCOc1cccc(-c2cc(C(=O)NNC(=S)NCC)c3ccccc3n2)c1 | 39* | -3 | 5 | -2 | -1 | 6
COc1ccc(C(CNC(=O)c2c(C)nn(Cc3ccc(C)cc3)c2Cl)N2CCOCC2)cc1 (stereo not drawn) | 32* | 2 | . | -2 | 1 | 8
CC(=O)c1cccc(S(=O)(=O)N2CCC(C(=O)NC3CCCC3)CC2)c1 | 40* | -19 | . | 1 | 2 | 1

Bioassay records deposited in PubChem BioAssay by several laboratories.
